Results published in ChEMBL document CHEMBL3351343, “Synthesis and biological evaluation of novel sigma-1 receptor antagonists based on pyrimidine scaffold as agents for treating neuropathic pain” (J Med Chem, 2014).

What was measured:
[1] = target: Mu-type opioid receptor (Homo sapiens) (UniProt P35372); experiment: Displacement of [3H]-diprenorphine from human mu-opioid receptor at 1 uM after 150 mins by liquid scintillation counting analysis
[2] = target: Norepinephrine transporter (Rattus norvegicus) (UniProt Q9WTR4); experiment: Displacement of [N-methyl-3H]-nisoxetine from rat hippocampal membrane Noradrenaline transporter at 1 uM after 8 hrs by liquid scintillation counting analysis; assay type: tissue-based; settings: Hippocampus
Chain of Norepinephrine transporter (Rattus norvegicus) (Q9WTR4 as listed by the source): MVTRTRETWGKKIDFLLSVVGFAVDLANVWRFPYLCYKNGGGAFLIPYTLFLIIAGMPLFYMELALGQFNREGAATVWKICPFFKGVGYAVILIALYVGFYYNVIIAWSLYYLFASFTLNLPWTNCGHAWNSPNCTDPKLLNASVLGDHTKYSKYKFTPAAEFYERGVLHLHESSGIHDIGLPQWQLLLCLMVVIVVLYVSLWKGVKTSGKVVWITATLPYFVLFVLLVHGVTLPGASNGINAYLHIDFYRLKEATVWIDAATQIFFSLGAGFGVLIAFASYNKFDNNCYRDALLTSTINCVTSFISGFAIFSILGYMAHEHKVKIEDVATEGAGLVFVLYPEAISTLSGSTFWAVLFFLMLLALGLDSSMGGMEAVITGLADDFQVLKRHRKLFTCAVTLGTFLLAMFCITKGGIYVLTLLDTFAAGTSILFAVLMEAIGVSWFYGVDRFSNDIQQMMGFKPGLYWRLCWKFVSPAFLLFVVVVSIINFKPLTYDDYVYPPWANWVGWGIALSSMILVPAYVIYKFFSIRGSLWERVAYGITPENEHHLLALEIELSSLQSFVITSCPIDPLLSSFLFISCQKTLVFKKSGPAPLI

[3] = test system: Rattus norvegicus; experiment: Antineuropathic pain activity in po dosed Sprague-Dawley rat chronic constriction injury model assessed as inhibition of mechanical allodynia measured on day 18 by repeated dose treatment assay relative to sham-treated control; assay type: functional
How it was run: (§1)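 Sprague-Dawley rats, sciatic nerve chronic constriction injury (four loose 4-0 silk ligatures, chloral hydrate anaesthesia); sham has nerve exposed without ligation. Model confirmed on day 14. Oral dosing in 0.5% methylcellulose, 10 mL/kg, twice daily on days 15–18. Read after first dose (day 15) and last dose (day 18). Von Frey withdrawal threshold and radiant-heat plantar withdrawal latency (30 s cutoff), each paw sampled four times and averaged; 10 rats/group.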

[4] = test system: Rattus norvegicus; experiment: Antineuropathic pain activity in po dosed Sprague-Dawley rat chronic constriction injury model assessed as inhibition of thermal hypersensitivity measured on day 15 relative to sham-treated control; assay type: functional; how it was run: as §1
[5] = target: Sigma non-opioid intracellular receptor 1 (Cavia porcellus, UniProt Q60492); experiment: Displacement of [3H]-(+)-pentazocine from sigma-1 receptor in Dunkin Hartley guinea pig brain membranes after 180 mins by liquid scintillation counting analysis; set-up: species or system Membrane
Chain of Sigma non-opioid intracellular receptor 1 (Q60492 whole entry): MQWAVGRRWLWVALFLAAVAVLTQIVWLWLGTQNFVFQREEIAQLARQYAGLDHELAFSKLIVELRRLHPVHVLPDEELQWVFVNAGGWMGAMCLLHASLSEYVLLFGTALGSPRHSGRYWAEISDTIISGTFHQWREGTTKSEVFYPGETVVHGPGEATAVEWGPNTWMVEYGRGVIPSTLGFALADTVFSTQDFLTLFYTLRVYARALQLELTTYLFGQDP

[6] = test system: Mus musculus; experiment: Antinociceptive activity in Kun Ming mouse pain model assessed as reduction in licking and biting time during phase-2 at 80 mg/kg, ip administered 15 mins prior to formalin challenge relative to vehicle-treated control; assay type: functional; settings: route intraperitoneal
How it was run: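 Kun Ming mice (20 ± 2.0 g), 10–12 per group, given vehicle (30% PEG 400) or drug ip at 10 mL/kg 15 min before intraplantar formalin. Time spent licking or biting the injected paw scored at 0–5 min (phase I) and 15–45 min (phase II). Effect (%) = (LTV − LTD)/LTV × 100.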

[7] = target: Sodium channel protein type 9 subunit alpha (Homo sapiens) (UniProt Q15858); experiment: Inhibition of from human Nav 1.7 channel expressed in HEK293 cells at 1 uM after 5 mins by electrophysiological analysis; assay type: cell-based
Chain of Sodium channel protein type 9 subunit alpha (Homo sapiens) (Q15858 whole entry, looked up): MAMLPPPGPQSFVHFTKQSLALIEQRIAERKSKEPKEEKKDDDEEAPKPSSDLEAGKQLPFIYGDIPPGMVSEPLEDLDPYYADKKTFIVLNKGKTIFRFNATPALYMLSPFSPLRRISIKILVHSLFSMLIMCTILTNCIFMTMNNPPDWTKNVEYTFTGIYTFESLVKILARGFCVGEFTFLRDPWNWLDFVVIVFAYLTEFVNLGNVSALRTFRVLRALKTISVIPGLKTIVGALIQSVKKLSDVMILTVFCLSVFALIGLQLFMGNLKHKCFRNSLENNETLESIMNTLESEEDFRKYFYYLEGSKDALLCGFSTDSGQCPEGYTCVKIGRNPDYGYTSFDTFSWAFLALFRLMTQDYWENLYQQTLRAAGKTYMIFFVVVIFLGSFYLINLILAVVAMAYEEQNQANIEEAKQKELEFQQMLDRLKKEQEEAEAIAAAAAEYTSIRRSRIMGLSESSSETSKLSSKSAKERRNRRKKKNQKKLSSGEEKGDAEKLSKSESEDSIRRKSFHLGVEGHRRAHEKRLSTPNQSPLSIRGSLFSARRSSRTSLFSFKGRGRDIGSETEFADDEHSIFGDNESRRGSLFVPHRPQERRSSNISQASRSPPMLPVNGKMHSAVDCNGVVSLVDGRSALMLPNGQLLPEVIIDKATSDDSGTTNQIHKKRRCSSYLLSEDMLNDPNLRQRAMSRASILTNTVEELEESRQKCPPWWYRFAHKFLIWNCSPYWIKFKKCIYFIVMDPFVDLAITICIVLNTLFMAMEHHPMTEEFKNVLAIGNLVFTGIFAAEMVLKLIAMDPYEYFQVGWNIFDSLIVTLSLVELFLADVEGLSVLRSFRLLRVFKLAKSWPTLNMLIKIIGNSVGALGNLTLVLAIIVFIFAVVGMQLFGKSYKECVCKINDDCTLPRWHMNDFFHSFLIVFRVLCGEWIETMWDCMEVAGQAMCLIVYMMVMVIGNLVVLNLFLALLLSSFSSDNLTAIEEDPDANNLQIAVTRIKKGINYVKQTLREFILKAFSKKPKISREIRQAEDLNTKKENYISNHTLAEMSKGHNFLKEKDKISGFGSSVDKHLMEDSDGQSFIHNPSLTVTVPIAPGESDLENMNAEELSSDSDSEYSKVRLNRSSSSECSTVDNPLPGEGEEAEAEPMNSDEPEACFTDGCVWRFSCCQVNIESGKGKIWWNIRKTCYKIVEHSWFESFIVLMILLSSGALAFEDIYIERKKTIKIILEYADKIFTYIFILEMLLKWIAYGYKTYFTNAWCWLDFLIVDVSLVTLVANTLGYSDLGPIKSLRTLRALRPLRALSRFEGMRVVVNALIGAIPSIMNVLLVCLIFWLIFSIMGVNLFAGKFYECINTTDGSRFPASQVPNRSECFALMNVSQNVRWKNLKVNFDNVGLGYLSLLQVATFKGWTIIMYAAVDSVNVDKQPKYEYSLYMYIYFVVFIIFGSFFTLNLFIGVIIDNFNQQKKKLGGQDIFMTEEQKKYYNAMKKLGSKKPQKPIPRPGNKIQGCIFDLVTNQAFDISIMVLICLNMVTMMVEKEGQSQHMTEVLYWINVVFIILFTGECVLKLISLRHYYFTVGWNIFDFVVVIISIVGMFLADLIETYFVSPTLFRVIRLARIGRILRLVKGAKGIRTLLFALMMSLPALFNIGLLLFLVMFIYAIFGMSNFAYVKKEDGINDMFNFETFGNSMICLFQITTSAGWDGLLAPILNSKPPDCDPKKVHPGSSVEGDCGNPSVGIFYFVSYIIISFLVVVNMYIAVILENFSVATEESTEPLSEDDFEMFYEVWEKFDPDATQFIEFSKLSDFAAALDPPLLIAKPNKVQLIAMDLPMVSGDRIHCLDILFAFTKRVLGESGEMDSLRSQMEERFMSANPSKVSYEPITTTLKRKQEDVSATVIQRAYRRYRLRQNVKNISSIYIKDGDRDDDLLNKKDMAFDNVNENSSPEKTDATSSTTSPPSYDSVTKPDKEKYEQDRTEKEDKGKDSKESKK

[8] = target: Transient receptor potential cation channel subfamily V member 1 (Homo sapiens) (UniProt Q8NER1); experiment: Inhibition of from human TRPV-1 channel expressed in HEK293 cells at 1 uM after 5 mins by electrophysiological analysis; assay type: cell-based
Chain of Transient receptor potential cation channel subfamily V member 1 (Homo sapiens) (Q8NER1 whole entry): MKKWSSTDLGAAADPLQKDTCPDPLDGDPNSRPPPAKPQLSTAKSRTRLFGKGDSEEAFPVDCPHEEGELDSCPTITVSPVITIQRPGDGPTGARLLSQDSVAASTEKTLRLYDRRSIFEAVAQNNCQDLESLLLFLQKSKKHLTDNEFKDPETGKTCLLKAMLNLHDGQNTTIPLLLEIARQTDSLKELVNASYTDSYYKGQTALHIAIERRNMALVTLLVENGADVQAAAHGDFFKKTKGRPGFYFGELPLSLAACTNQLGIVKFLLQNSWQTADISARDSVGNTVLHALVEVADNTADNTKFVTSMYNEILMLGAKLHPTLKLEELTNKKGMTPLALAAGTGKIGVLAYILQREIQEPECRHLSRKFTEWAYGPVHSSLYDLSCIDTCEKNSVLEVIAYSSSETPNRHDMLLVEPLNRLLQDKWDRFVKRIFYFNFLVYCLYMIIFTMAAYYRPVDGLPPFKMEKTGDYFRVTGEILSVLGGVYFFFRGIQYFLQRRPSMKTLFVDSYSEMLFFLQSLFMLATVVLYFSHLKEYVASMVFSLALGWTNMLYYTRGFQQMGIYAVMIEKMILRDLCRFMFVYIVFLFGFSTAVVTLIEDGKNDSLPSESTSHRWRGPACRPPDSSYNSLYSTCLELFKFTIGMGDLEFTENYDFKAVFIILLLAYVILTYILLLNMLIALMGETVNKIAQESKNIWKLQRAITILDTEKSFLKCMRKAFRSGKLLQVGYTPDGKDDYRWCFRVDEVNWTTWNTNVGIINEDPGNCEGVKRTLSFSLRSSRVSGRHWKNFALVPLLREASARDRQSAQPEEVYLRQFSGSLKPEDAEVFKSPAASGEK

[9] = Half life in Sprague-Dawley rat at 320 mg/kg, po by HPLC/MS/MS analysis; assay type: ADME, organism-based; set-up: dose 320 mg/kg, route oral; settings: in vivo
How it was run: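 Sprague-Dawley rats (250 ± 5.0 g), n = 8/group, dosed iv via lateral tail vein at 16 mg/kg in 100% saline or by oral gavage at 320 mg/kg as suspension in 0.5% methylcellulose. Serial tail-vein blood into heparinized tubes at 30 min, 1, 2, 3, 4, 5, 6, 7 and 24 h. Plasma treated by acetonitrile protein precipitation, then HPLC/MS on C18 column, 40 °C.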

[10] = target: Glutamate NMDA receptor (Rattus norvegicus) (UniProt P35439+Q00959+Q00960+Q00961+Q62645+Q8VHN2+Q9R1M7); experiment: Displacement of [3H]-glycine from rat hippocampal membrane NMDA receptor at 1 uM after 30 mins by liquid scintillation counting analysis
[11] = target: Histamine H3 receptor (Rattus norvegicus) (UniProt Q9QYN8); experiment: Displacement of [3H]-N-alpha-methylhistamine from rat cerebral cortex histamine H3 receptor at 1 uM after 30 mins by liquid scintillation counting analysis; assay type: tissue-based
Chain of Histamine H3 receptor (Rattus norvegicus) (Q9QYN8 whole entry): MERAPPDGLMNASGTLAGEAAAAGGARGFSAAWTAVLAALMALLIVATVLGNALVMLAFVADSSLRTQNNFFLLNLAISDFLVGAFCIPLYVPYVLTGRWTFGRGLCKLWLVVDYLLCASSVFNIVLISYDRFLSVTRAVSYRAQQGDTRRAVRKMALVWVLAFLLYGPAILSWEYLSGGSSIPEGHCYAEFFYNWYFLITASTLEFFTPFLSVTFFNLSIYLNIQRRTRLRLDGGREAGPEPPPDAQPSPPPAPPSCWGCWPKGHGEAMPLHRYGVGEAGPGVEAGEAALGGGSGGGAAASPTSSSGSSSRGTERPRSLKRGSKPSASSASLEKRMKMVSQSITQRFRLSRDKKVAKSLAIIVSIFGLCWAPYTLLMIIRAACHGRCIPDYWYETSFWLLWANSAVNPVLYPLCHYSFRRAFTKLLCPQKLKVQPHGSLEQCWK

Chain of Mu-type opioid receptor (Homo sapiens) (P35372 whole entry): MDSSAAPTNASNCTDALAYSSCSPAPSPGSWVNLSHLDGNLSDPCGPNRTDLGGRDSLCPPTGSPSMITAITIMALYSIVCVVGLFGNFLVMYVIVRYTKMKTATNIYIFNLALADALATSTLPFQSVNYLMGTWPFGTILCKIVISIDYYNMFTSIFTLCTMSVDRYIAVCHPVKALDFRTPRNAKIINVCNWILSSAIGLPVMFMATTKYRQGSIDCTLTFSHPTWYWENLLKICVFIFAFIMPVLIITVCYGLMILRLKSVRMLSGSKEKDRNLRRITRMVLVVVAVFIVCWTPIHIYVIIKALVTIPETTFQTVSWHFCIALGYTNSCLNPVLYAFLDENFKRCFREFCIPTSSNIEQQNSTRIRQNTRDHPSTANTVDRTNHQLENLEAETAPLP

SMILES: Cc1nc(-c2ccc(Cl)cc2)nc(OCCCN2CCCCC2)c1Cl
- inhibition [1]: < 50%
- inhibition [2]: < 50%
- inhibition [3]: Dose-dependent effect
- ED50 ([3]; 432 h): 61.8 mg/kg
- inhibition [4]: Dose-dependent effect
- ED50 ([4]; 360 h): 47.2 mg/kg
- Ki [5]: 1.06 nM
- Time [6]: 37.41 s
- inhibition [7]: < 50%
- inhibition [8]: < 50%
- half-life [9]: 3.81 h
- inhibition [10]: < 50%
- inhibition [11]: < 50%
